The structures appear in SMILES notation. Screen size: about 1,200 compounds; about 770 (64%) were called active. The set was probably picked from earlier hits. Not all results are given here. Values without a mark were called inactive.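 Rule for the calls: active = percent activation of the STAT3 luciferase reporter above a set limit taken from the earlier primary screen (cut at about 130% in these data); inactive = the rest.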

The experiment can be described thus: enhancers of IL-6 STAT3 signaling – U3A cells, luciferase, luminescence, confirmation (AID 1267).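 Note: 0% = background signal of medium plus substrate and 100% = median of IL-6 with DMSO wells.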 The note with it: U3A STAT3-luciferase reporter, IL-6 potentiation, at 5.7 µM, stronger effect = higher value. Put shortly:
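Replicates: triplicate / Test system: STAT1-null U3A cells carrying STAT3-luciferase reporter / Measured by: luciferase reporter luminescence / Dosing: single nominal compound dose of 5.7 µM / Benchmarks: high control IL-6 plus DMSO wells, media-only background wells / Probe or stimulus: IL-6 stimulus at 33 ng/mL final / Times: 1 h pretreatment, 6 h IL-6, 37 °C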
(In general: A reporter such as luciferase makes a cellular process visible.)
Take `CCC/C(=N\O)c1c[nH]c2ccccc12`: the potentiation (% of control) was 143% (active).
For `COc1cc(-n2c(=S)[nH]c3ccc(C)cc3c2=O)c(Cl)cc1Cl` the value was 129%.

For the origin of these results see PubChem BioAssay AID1267 (The Scripps Research Institute Molecular Screening Center, 2008).
